In ChEMBL document CHEMBL4699596, “Therapeutic Targeting of MMP-12 for the Treatment of Chronic Obstructive Pulmonary Disease” (J Med Chem, 2020):
Calls of active or inactive are those of the source. No cut-off for these calls is given here. Non-standard residues stand in square brackets, D forms with d. Residues, ends and D or L forms follow the SMILES beside them. *: point of attachment. dPhe(4-CF3) = N[C@H](Cc1ccc(C(F)(F)F)cc1)C(=O)O; dBip = N[C@H](Cc1ccc(-c2ccccc2)cc1)C(=O)O; dPhe(3-Cl) = N[C@H](Cc1cccc(Cl)c1)C(=O)O; dPhe(3-Me) = Cc1cccc(C[C@@H](N)C(=O)O)c1; dPhe(4-Cl) = N[C@H](Cc1ccc(Cl)cc1)C(=O)O; dPhe(4-Me) = Cc1ccc(C[C@@H](N)C(=O)O)cc1; dPhe(2-Me) = Cc1ccccc1C[C@@H](N)C(=O)O; dPhe(3-F) = N[C@H](Cc1cccc(F)c1)C(=O)O; dPhe(4-F) = N[C@H](Cc1ccc(F)cc1)C(=O)O; 2Nal = N[C@@H](Cc1ccc2ccccc2c1)C(=O)O; dPhe(2-F) = N[C@H](Cc1ccccc1F)C(=O)O; dIgl = N[C@@H](C(=O)O)C1Cc2ccccc2C1; d(hPhe) = N[C@H](CCc1ccccc1)C(=O)O; Bn = c1ccc(C*)cc1; NHOH = ON*

Tests used:
[1] = target: T1, Macrophage metalloelastase (Homo sapiens, UniProt P39900); test: Inhibition of recombinant human MMP12 catalytic domain (Gly106 to Gly263 residues) expressed in Escherichia coli BL21 Codon Plus cells using 5-FAM/QXL520 FRET peptide as substrate preincubated for 15 mins followed by substrate addition and measured at 3 mins interval for 60 mins by fluorescence assay
Target sequence in this assay (P39900 whole entry, the tested form may be a part): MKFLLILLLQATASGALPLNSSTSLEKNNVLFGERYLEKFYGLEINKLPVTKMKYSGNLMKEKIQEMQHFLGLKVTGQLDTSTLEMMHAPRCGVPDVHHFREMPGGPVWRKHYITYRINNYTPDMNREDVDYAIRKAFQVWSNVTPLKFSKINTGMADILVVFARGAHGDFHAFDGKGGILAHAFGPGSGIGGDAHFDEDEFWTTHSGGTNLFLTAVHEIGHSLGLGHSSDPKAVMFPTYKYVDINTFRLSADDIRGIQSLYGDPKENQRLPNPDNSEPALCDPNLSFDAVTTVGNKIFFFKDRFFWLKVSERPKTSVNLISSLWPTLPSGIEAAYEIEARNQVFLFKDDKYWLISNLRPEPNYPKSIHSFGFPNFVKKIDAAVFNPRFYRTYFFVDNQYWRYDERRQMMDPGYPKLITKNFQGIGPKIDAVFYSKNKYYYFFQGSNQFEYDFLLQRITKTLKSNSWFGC

[2] = target: T1, Macrophage metalloelastase; test: Binding affinity to recombinant human 15N-labelled MMP12 catalytic domain (Gly106 to Gly263 residues) expressed in Escherichia coli BL21 Codon Plus cells assessed as ratio of peak intensities of L212 and I220 in bound versus the unbound form at 10 uM by 1D-1H NMR analysis
Target sequence in this assay (P39900 106-470 limits assumed): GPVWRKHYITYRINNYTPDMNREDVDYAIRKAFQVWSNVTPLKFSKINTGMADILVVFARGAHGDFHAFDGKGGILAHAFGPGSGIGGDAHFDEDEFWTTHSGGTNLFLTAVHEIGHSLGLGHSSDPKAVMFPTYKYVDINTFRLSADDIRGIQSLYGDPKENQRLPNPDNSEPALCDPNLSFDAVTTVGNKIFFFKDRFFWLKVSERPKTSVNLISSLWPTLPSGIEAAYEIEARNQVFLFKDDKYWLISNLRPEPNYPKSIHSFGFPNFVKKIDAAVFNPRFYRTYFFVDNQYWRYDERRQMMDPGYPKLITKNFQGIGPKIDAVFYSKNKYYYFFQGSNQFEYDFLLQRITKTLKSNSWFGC

[3] = target: T2, Interstitial collagenase (Homo sapiens) (UniProt P03956); test: Inhibition of recombinant human 6His-tagged MMP1 catalytic domain (106 to 261 residues) expressed in Escherichia coli at 4 to 25 nM using 5-FAM/QXL520 FRET peptide as substrate preincubated for 15 mins followed by substrate addition and measured at 3 mins interval for 60 mins by fluorescence assay; conditions: dose nM 4-25, time 75.0 min
T2 sequence (whole entry): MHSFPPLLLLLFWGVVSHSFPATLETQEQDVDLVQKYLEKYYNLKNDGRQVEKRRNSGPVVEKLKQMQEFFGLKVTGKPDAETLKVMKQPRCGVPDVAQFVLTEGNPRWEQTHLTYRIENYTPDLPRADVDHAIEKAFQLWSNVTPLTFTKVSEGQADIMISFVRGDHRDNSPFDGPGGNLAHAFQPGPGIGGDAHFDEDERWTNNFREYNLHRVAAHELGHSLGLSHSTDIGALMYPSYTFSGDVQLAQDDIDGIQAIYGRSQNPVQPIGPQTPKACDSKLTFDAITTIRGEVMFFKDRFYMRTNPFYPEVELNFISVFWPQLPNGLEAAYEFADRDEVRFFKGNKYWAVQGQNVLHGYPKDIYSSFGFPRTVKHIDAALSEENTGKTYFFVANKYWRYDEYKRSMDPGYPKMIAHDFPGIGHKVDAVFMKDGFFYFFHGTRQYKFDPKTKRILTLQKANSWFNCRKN
Outline: (§1)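 Catalytic domains, 10 ng enzyme, preincubated with inhibitor 15 min at RT. FRET substrate (SensoLyte 520 kit) then added, fluorescence read every 3 min for 60 min. Inhibitors at 25 nM or 4 nM; percent inhibition reported.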

[4] = target: Matrix metalloproteinase-9 (Homo sapiens) (UniProt P14780); test: Inhibition of recombinant human 6His-tagged MMP9 catalytic domain (112 to 445 residues) expressed in Escherichia coli at 4 to 25 nM using 5-FAM/QXL520 FRET peptide as substrate preincubated for 15 mins followed by substrate addition and measured at 3 mins interval for 60 mins by fluorescence assay; conditions: dose nM 4-25, time 75.0 min; outline: as §1
Matrix metalloproteinase-9 (Homo sapiens), sequence (P14780 whole entry, the tested form may be a part): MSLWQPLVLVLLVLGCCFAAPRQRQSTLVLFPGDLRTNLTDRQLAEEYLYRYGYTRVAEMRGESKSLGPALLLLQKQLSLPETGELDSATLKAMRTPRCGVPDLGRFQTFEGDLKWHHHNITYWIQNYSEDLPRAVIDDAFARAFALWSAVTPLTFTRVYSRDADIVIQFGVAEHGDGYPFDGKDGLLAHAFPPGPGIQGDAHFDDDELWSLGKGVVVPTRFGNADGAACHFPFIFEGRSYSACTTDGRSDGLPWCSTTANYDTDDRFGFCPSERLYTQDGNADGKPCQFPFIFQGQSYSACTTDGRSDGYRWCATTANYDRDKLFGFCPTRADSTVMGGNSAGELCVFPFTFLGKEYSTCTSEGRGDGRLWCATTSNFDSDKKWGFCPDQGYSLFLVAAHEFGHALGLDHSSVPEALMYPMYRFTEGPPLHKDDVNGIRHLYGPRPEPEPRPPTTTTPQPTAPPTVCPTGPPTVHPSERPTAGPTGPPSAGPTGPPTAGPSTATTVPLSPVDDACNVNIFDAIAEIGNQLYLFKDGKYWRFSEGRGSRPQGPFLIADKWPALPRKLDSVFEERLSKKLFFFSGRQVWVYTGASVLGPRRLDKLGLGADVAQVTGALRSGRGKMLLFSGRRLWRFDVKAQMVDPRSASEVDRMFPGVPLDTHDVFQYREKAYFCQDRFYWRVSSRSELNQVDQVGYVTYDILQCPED

[5] = target: Collagenase 3 (Homo sapiens) (UniProt P45452); test: Inhibition of recombinant human 6His-tagged MMP13 catalytic domain (104 to 274 residues) expressed in Escherichia coli at 4 to 25 nM using 5-FAM/QXL520 FRET peptide as substrate preincubated for 15 mins followed by substrate addition and measured at 3 mins interval for 60 mins by fluorescence assay; conditions: dose nM 4-25, time 75.0 min; outline: as §1
[6] = target: Matrix metalloproteinase-14 (Homo sapiens) (UniProt P50281); test: (§2) Inhibition of recombinant human His-tagged MMP14 expressed in Escherichia coli at 4 to 25 nM using 5-FAM/QXL520 FRET peptide as substrate preincubated for 15 mins followed by substrate addition and measured at 3 mins interval for 60 mins by fluorescence assay; conditions: dose nM 4-25, time 75.0 min; outline: as §1
[7] = target: T1, Macrophage metalloelastase; test: Potency index, ratio of MMP408 IC50 to test compound IC50 for inhibition of recombinant human MMP12 catalytic domain (Gly106 to Gly263 residues) expressed in Escherichia coli BL21 Codon Plus cells
Target sequence in this assay (P39900 106-470 limits assumed): as the sequence (P39900 106-470 limits assumed) above

[8] = target: Stromelysin-1 (Homo sapiens) (UniProt P08254); test: as §2, with “MMP3 catalytic domain (Pro19 to Glu271 residues)” for “MMP14”; conditions: dose nM 4-25, time 75.0 min; outline: as §1
Stromelysin-1 (Homo sapiens), sequence (P08254 100-477 limits assumed): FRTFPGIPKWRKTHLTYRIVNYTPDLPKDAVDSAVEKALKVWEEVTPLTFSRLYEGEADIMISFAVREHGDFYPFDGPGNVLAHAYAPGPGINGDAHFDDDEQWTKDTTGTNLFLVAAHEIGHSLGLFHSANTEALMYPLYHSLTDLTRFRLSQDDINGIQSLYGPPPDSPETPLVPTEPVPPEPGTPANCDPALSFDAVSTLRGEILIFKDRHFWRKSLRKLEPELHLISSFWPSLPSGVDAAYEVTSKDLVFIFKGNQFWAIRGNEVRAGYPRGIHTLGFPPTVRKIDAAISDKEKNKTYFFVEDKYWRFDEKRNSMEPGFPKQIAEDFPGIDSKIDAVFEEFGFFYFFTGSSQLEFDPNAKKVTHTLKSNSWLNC

[9] = test system: Mus musculus; test: Protection against porcine elastase-induced emphysema in ip dosed C57BL/6 mouse model assessed as effect on total BALF cellularity/influx administered once daily for 7 days measured 21 days post initial elastase instillation; type: functional, organism-based; conditions: time 19.0 day
Outline: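 Same elastase and dosing scheme as line 10 (C57BL/6, intranasal 0.9 U PPE, daily i.p. for 7 days from day 2). At day 21 BAL cell pellet taken up in 200 μl PBS and counted on a hemocytometer. Cytospin differentials of 300 cells per slide. Two-way ANOVA with Tukey post-hoc.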

[10] = test system: Mus musculus; test: Protection against porcine elastase-induced emphysema in ip dosed C57BL/6 mouse model assessed as decrease in emphysema-like pathology administered once daily for 7 days measured 21 days post initial elastase instillation by H and E staining based light microscopic analysis; type: functional, organism-based; conditions: time 19.0 day
Outline: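 Male and female C57BL/6 mice, 6–8 weeks, given one intranasal dose of 0.9 U porcine pancreatic elastase in 50 μl PBS (saline controls). From day 2, daily i.p. vehicle or inhibitor for 7 days. At day 21 lungs formalin-inflated at 20 cm pressure, paraffin-embedded, H&E-stained and imaged at 10x. Mean linear intercept = line length/alveolar wall intersections. Two-way ANOVA with Tukey.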

[11] = Cmax in Balb/c mouse at 30 mg/kg, ip by LC-MS/MS analysis; type: ADME, organism-based; parameters: route intraperitoneal, dose 30 mg/kg; conditions: in vivo
Outline: (§3)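 Single i.p. dose of 30 mg/kg to 5 Balb-C mice (22–26 g) in 10% DMSO, 40% PEG400, 10% (2-hydroxypropyl)-β-cyclodextrin in PBS. Retro-orbital blood taken at 30 min, 1, 2, 4, 8 and 24 h. Plasma drug measured by extraction and LC/MS against a calibration curve of purified agent.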

[12] = Ratio of Cmax in Balb/c mouse at 30 mg/kg, ip to IC90 for inhibition of recombinant human MMP12 catalytic domain (Gly106 to Gly263 residues) expressed in Escherichia coli BL21 Codon Plus cells; type: organism-based; conditions: in vivo
[13] = Tmax in Balb/c mouse at 30 mg/kg, ip by LC-MS/MS analysis; type: ADME, organism-based; conditions: in vivo; outline: as §3
[14] = Half life in Balb/c mouse at 30 mg/kg, ip by LC-MS/MS analysis; type: ADME, organism-based; conditions: in vivo; outline: as §3

SMILES | IC50 [1] [nM] | Ratio [2] | also measured
CC(=O)N[C@@H](COCc1ccccc1)C(=O)N[C@H](CCc1ccccc1)C(=O)N[C@H](Cc1ccc(F)c(F)c1F)C(=O)NO | 75.9 | 1 | 
CC(=O)N[C@@H](COCc1ccccc1)C(=O)N[C@H](CCc1ccccc1)C(=O)N[C@H](Cc1cccc(Cl)c1)C(=O)NO (Ac-Ser(Bn)-[d(hPhe)]-[dPhe(3-Cl)]-{NHOH}) | 47.2 | > 1 | 
CC(=O)N[C@@H](COCc1ccccc1)C(=O)N[C@H](Cc1ccc(-c2ccccc2)cc1)C(=O)N[C@H](Cc1ccccc1)C(=O)NO (Ac-Ser(Bn)-[dBip]-[dF]-{NHOH}) |  | inactive | 
CC(=O)N[C@@H](COCc1ccccc1)C(=O)N[C@H](CCc1ccccc1)C(=O)N[C@H](Cc1ccc(O)cc1)C(=O)NO (Ac-Ser(Bn)-[d(hPhe)]-[dY]-{NHOH}) | 42.1 | > 1 | 
CC(=O)N[C@@H](COCc1ccccc1)C(=O)N[C@H](CCc1ccccc1)C(=O)N[C@H](Cc1ccc(F)cc1)C(=O)NO (Ac-Ser(Bn)-[d(hPhe)]-[dPhe(4-F)]-{NHOH}) | 42 | > 1 | 
CC(=O)N[C@@H](Cc1ccc2ccccc2c1)C(=O)N[C@H](CCc1ccccc1)C(=O)N[C@H](Cc1ccccc1)C(=O)NO (Ac-[2Nal]-[d(hPhe)]-[dF]-{NHOH}) | 138 | < 1 | 
CC(=O)N[C@@H](COCc1ccccc1)C(=O)N[C@H](CCc1ccccc1)C(=O)N[C@H](Cc1ccc(Cl)cc1)C(=O)NO (Ac-Ser(Bn)-[d(hPhe)]-[dPhe(4-Cl)]-{NHOH}) | 35.1 | > 1 | 
CC(=O)N[C@@H](COCc1ccccc1)C(=O)N[C@H](CCc1ccccc1)C(=O)N[C@H](Cc1cccc(C)c1)C(=O)NO (Ac-Ser(Bn)-[d(hPhe)]-[dPhe(3-Me)]-{NHOH}) | 35.5 | > 1 | 
CC(=O)N[C@@H](COCc1ccccc1)C(=O)N[C@@H](C(=O)N[C@H](Cc1ccccc1)C(=O)NO)C1Cc2ccccc2C1 (Ac-Ser(Bn)-[dIgl]-[dF]-{NHOH}) |  | inactive | 
COC(=O)Nc1ccc2oc3cc(S(=O)(=O)N[C@@H](C(=O)O)C(C)C)ccc3c2c1 |  |  | Activity [9]: inactive; Activity [10]: Active
CC(=O)N[C@@H](COCc1ccccc1)C(=O)N[C@H](CCc1ccccc1)C(=O)N[C@H](Cc1ccc(OC(C)=O)cc1)C(=O)NO (Ac-Ser(Bn)-[d(hPhe)]-[dY](Ac)-{NHOH}) | 36.1 | 1 | 
CC(=O)N[C@@H](COCc1ccccc1)C(=O)N[C@H](CCCc1ccccc1)C(=O)N[C@H](Cc1ccccc1)C(=O)NO |  | < 1 | 
CC(=O)N[C@@H](COCc1ccccc1)C(=O)N[C@H](CCc1ccccc1)C(=O)N[C@H](Cc1ccc(OS(=O)(=O)F)cc1)C(=O)NO |  | < 1 | 
CC(=O)N[C@@H](COCc1ccccc1)C(=O)N[C@H](CCc1ccccc1)C(=O)N[C@H](Cc1ccc(C(F)(F)F)cc1)C(=O)NO (Ac-Ser(Bn)-[d(hPhe)]-[dPhe(4-CF3)]-{NHOH}) | 57.1 | 1 | 
CC(=O)N[C@@H](COCc1ccccc1)C(=O)N[C@H](CCc1ccccc1)C(=O)N[C@H](Cc1ccccc1C)C(=O)NO (Ac-Ser(Bn)-[d(hPhe)]-[dPhe(2-Me)]-{NHOH}) |  | < 1 | 

Continued by falling IC50 [1], values first:

IC50 [1] [nM] | Ratio [2] | SMILES | also measured
34.9 | 1 | CC(=O)N[C@@H](Cc1c[nH]c2ccccc12)C(=O)N[C@H](CCc1ccccc1)C(=O)N[C@H](Cc1ccccc1)C(=O)NO (HELM PEPTIDE1{[ac].W.[O=C([C@@H](CCc1ccccc1)N[*:1])[*:2]].[dF].[ON[*:1]]}$$$$V2.0) | 
30.2 | > 1 | CC(=O)N[C@@H](COCc1ccccc1)C(=O)N[C@H](CCc1ccccc1)C(=O)N[C@H](Cc1cccc(F)c1)C(=O)NO (Ac-Ser(Bn)-[d(hPhe)]-[dPhe(3-F)]-{NHOH}) | 
27.8 | > 1 | CC(=O)N[C@@H](COCc1ccccc1)C(=O)N[C@H](CCc1ccccc1)C(=O)N[C@H](Cc1ccccc1F)C(=O)NO (Ac-Ser(Bn)-[d(hPhe)]-[dPhe(2-F)]-{NHOH}) | 
26.5 | > 1 | CC(=O)N[C@@H](COCc1ccccc1)C(=O)N[C@H](CCc1ccccc1)C(=O)N[C@H](Cc1ccccc1)C(=O)NO (Ac-Ser(Bn)-[d(hPhe)]-[dF]-{NHOH}) | inhibition [3]: inactive; inhibition [4]: inactive; inhibition [5]: inactive; inhibition [6]: inactive
20.9 | > 1 | CC(=O)N[C@@H](COCc1ccccc1)C(=O)N[C@H](CCc1ccccc1)C(=O)N[C@H](Cc1ccc(C)cc1)C(=O)NO (Ac-Ser(Bn)-[d(hPhe)]-[dPhe(4-Me)]-{NHOH}) | 
20.5 | > 1 | COc1ccc(CCC[C@H](NC(C)=O)C(=O)N[C@H](CCc2ccccc2)C(=O)N[C@H](Cc2ccccc2)C(=O)NO)cc1 | 
19.5 | > 1 | CC(=O)N[C@@H](CCCc1ccccc1)C(=O)N[C@H](CCc1ccccc1)C(=O)N[C@H](Cc1ccccc1)C(=O)NO | 
16.7 | 1 | CC(=O)N[C@@H](COCc1ccccc1)C(=O)N[C@H](CCc1ccc(C(F)(F)F)cc1)C(=O)N[C@H](Cc1ccccc1)C(=O)NO | 
16.3 | > 1 | COc1ccc(CC[C@@H](NC(=O)[C@H](COCc2ccccc2)NC(C)=O)C(=O)N[C@H](Cc2ccccc2)C(=O)NO)cc1 | 
4.5 |  | COc1ccc(CC[C@@H](NC(=O)[C@H](CCCc2ccccc2)NC(=O)CN2CCOCC2)C(=O)N[C@H](Cc2ccc(C)cc2)C(=O)NO)cc1 | Ratio IC50 [7]: > 5; inhibition [3]: inactive; inhibition [4]: inactive; inhibition [5]: inactive; inhibition [6]: inactive; inhibition [8]: Active; Cmax [11]: 580 nM; Ratio [12]: > 20; Tmax [13]: 2 h; half-life [14]: 5 h; Activity [9]: inactive; Activity [10]: Active
4.4 |  | COc1ccc(CCC[C@H](NC(=O)CN2CCOCC2)C(=O)N[C@H](CCc2ccc(OC)cc2)C(=O)N[C@H](Cc2ccc(C)cc2)C(=O)NO)cc1 | Ratio IC50 [7]: > 5; inhibition [3]: inactive; inhibition [4]: inactive; inhibition [5]: inactive; inhibition [6]: inactive; inhibition [8]: Active; Activity [9]: inactive; Activity [10]: Active
2.4 |  | CNC(=O)[C@H](Cc1c[nH]c2ccccc12)NC(=O)[C@@H](CC(=O)NO)CC(C)C [ILOMASTAT] | inhibition [8]: Active
